Measured values gathered from unrelated publications.
Protocols differ between the studies behind these lines.
Read-out: cell growth or viability

Structure (SMILES) | cell line | technique | concentration | time | quantity | result
Cc1cc(C)cc(COc2cc3c(cc2OCc2cc(C)cc(C)c2)[C@H]2C[C@](O)(Cc4cn(CCOCCOCCOCC(=O)N[C@H](C(=O)N5C[C@H](O)C[C@H]5C(=O)NCc5ccc(-c6scnc6C)cc5)C(C)(C)C)nn4)C[C@H](C)N2CC3)c1 | ASPC1 | MTT | – | – | IC50 | 0.73 µM
Cc1cn(CC(c2cn(C)c3ccccc23)c2cn(C)c3ccccc23)nn1 | HaCaT | MTS | 20 µM | 24 h | inhibition | 9.6%
Cc1cc(C)cc(COc2cc3c(cc2OCc2cc(C)cc(C)c2)[C@H]2C[C@](O)(Cc4cn(Cc5cc(C(F)(F)F)cc(C(F)(F)F)c5)nn4)C[C@H](C)N2CC3)c1 | ASPC1 | MTT | – | – | IC50 | 0.836 µM
C[C@@H](Oc1cc(-c2cnn(C3CCNCC3)c2)cnc1N)c1c(Cl)ccc(F)c1Cl | KARPAS-299 | MTT | 1 µg/mL | 72 h | inhibition | 85.2%
N=C(N)c1ccc(OCCCCCOc2ccc(C(=N)N)cc2)cc1 | HaCaT | MTS | 20 µM | 24 h | inhibition | 11.2%
Cc1ccc(Cn2cc(C[C@@]3(O)C[C@@H]4c5cc(OCc6cc(C)cc(C)c6)c(OCc6cc(C)cc(C)c6)cc5CCN4[C@@H](C)C3)nn2)cc1 | ASPC1 | MTT | – | – | IC50 | 0.56 µM
CCOC(=O)c1cn(CC(c2cn(C)c3ccc(C)cc23)c2cn(C)c3ccc(C)cc23)c(C)c1C(=O)OC | HaCaT | MTS | 20 µM | 24 h | inhibition | 9.5%
Cc1cc(C)cc(COc2cc3c(cc2OCc2cc(C)cc(C)c2)[C@H]2C[C@](O)(Cc4cn(CC5CC5)nn4)C[C@H](C)N2CC3)c1 | ASPC1 | MTT | – | – | IC50 | 0.612 µM
COC(C)(C)CCC[C@](C)(O)[C@H]1CC[C@]2(C)[C@@H]1[C@H](O)C[C@@H]1[C@@]3(C)CC[C@H](O)C(C)(C)[C@@H]3CC[C@]12C | NCI-H358 | MTT | – | 72 h | IC20 | 4.48 µM
CC(C)C[C@H](NC(=O)[C@H](Cc1ccccc1)NC(=O)c1cnccn1)B(O)O | KARPAS-299 | ATP luminescence | – | – | IC50 | 0.0052 µM
C=CC(=O)N1CCC[C@@H](n2nc(-c3ccc(Oc4ccccc4)cc3)c3c(N)ncnc32)C1 | KU812 | – | – | 48 h | GI50 | 3.08 µM
Cc1c(-c2cccc(C(F)(F)F)c2)sc2[nH]c(=O)n([C@H](C)c3cccc4ccccc34)c(=O)c12 | HCC827 | – | 10 µM | – | inhibition | > 80%
Cc1cc(C)cc(COc2cc3c(cc2OCc2cc(C)cc(C)c2)[C@H]2C[C@](O)(Cc4cn(CC56CC7CC(CC(C7)C5)C6)nn4)C[C@H](C)N2CC3)c1 | ASPC1 | MTT | – | – | IC50 | 0.516 µM
CCCCc1nc(Cl)c(CO)n1Cc1ccc(-c2ccccc2-c2nn[nH]n2)cc1 | WI-38 | MTT | – | 72 h | EC50 | 9 µM
CCCCCCCCCCCCCCCCOP(=O)([O-])OCC[N+](C)(C)C | HaCaT | MTS | 20 µM | 24 h | inhibition | 45.5%
Cc1cc(Nc2ncc(Cl)c(Nc3ccccc3S(=O)(=O)C(C)C)n2)c(OC(C)C)cc1C1CCNCC1 | KARPAS-299 | MTT | 0.06173 µg/mL | 72 h | inhibition | 62.4%
CCOC(=O)c1c(C)ncn1CC(c1cn(C)c2ccc([N+](=O)[O-])cc12)c1cn(C)c2ccc([N+](=O)[O-])cc12 | HaCaT | MTS | 20 µM | 24 h | inhibition | 3.7%
COc1ccc(-c2ccc(-c3ccc(C(=N)N)nc3)s2)cc1 | SNB-19 | SRB | – | – | GI50 | 1.72 µM
C=CC(=O)Nc1ccc(Cn2cc(C[C@@]3(O)C[C@@H]4c5cc(OCc6cc(C)cc(C)c6)c(OCc6cc(C)cc(C)c6)cc5CCN4[C@@H](C)C3)nn2)cc1 | ASPC1 | MTT | – | – | IC50 | 0.481 µM
COc1cc(Nc2nccc(-c3cnn4nc(OC)ccc34)n2)cc(C(F)(F)F)c1 | RERF-LC-MS | ATP luminescence | – | – | IC50 | 0.59 µM
Cc1cc(C)cc(COc2cc3c(cc2OCc2cc(C)cc(C)c2)C2CC(O)(Cc4cn(CCOCCOCCOCCOc5ccc6c(c5)C(=O)N(C5CCC(=O)NC5=O)C6=O)nn4)CC(C)N2CC3)c1 (stereo not drawn) | ASPC1 | MTT | – | – | IC50 | 1.12 µM
COc1cc(-c2ccc(-c3ccc(C(=N)N)nc3)s2)cc(OC)c1OC | CAKI-1 | – | – | – | GI50 | 1.59 µM
C/C=C/C(=O)Nc1ccc(CCn2cc(C[C@@]3(O)C[C@@H]4c5cc(OCc6cc(C)cc(C)c6)c(OCc6cc(C)cc(C)c6)cc5CCN4[C@@H](C)C3)nn2)cc1 | ASPC1 | MTT | – | – | IC50 | 0.87 µM
CC(C)=CCC[C@](C)(O)[C@H]1CC[C@]2(C)[C@@H]1[C@H](O)C[C@@H]1[C@@]3(C)CC[C@H](O[C@@H]4O[C@H](CO)[C@@H](O)[C@H](O)[C@H]4O[C@@H]4O[C@H](CO)[C@@H](O)[C@H](O)[C@H]4O)C(C)(C)[C@@H]3CC[C@]12C | NCI-H358 | MTT | – | 72 h | IC20 | > 100 µM
